Test results as given in PubChem BioAssay AID743061 (The Scripps Research Institute Molecular Screening Center, 2013).
“And” between values parts separate entries of the source, which are not always exact repeats. Equal entries are not always repeated.

Molecular target: Methionine--tRNA ligase, mitochondrial (Homo sapiens) (UniProt Q96GW9)
Test: inhibitors of human mitochondrial MetRS, late-stage follow-up, selectivity assay for T. brucei MetRS inhibitor project, biochemical, radioactivity, round 1 (AID 743061);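 further: 0% = DMSO with full reaction and 100% = DMSO wells lacking tRNA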
Conditions: recombinant human mtMetRS, [3H]Met tRNA charging, at 10 µM, stronger effect = higher value
Method in brief: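 Material – recombinant human mitochondrial methionyl-tRNA synthetase (MetRS) · Input – 13 nM enzyme · Also added – 240 nM [3H]methionine with bulk E. coli tRNA acceptor · Compound dosing – 10 and 1 µM · Schedule – 15 min preincubation, 1 h reaction, room temperature · Detection – scintillation counts of TCA-precipitated charged tRNA on filters · Benchmarks – high DMSO, low without tRNA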

| Compound | inhibition |
| --- | --- |
| CNC(=S)N(CCc1ccccc1)C1CC(=O)N(c2ccc(Br)cc2)C1=O (centres undefined) | 83.7% |
| COc1cccc(NC(=O)CSc2nnc3c(n2)[nH]c2ccc(C)cc23)c1 | 40.4% |
| O=C(C(=O)N1CCOCC1)c1cn(CC(=O)N2CCCc3ccccc32)c2ccccc12 | 3.68% |
| O=C(Nc1ccc(F)c(Cl)c1)C1CC(=O)n2c(nc3ccccc32)N1 (centres undefined) | 4.32% and 12.5% |
| O=C1CC(N(CCc2ccccc2)C(=S)Nc2ccccc2)C(=O)N1c1ccc(Br)cc1 (centres undefined) | 25.6% |
| Cc1[nH]c2ccc(Br)cc2c(=O)c1CN1CCCCCC1 | -11% |
| O=C(NCCc1nc2ccccc2[nH]1)c1ccc(Cl)c(Cl)c1 | 27.7% |
| O=C(NCCc1nc2ccccc2[nH]1)c1ccc(Cl)cc1Cl | 48.7% |
| O=C(NCc1nc2ccccc2[nH]1)C1=C[C@H](C2CC2)C[C@H](OCc2ccc(CO)cc2)O1 | 12.6% |
| CCN(C(=O)Cn1cc(C(=O)C(=O)N2CCOCC2)c2ccccc21)c1ccccc1 | -14.2% |
| CCCCCCCCCC1NC(C(=O)O)Cc2c1[nH]c1ccccc21 (centres undefined) | 9.9% |
| CC(=O)c1cn(CC(=O)Nc2cccc(C(F)(F)F)c2)c2ccccc12 | -0.68% |
| O=C(NCc1nc2ccccc2[nH]1)C1=C[C@H](c2ccccc2)C[C@H](OCc2ccc(CO)cc2)O1 | 12.7% |
| O=C(Cn1cc(C(=O)c2ccccc2)c2ccccc21)Nc1cccc(C(F)(F)F)c1 | 9.64% |
| CC(C)c1nc2ccc(C(=O)N(C)CCc3nc4ccc(F)cc4[nH]3)cc2o1 | 0.38% |
| Cc1cccc2[nH]c(C3CCCN(C(=O)c4cccc5cccnc45)C3)nc12 (centres undefined) | 2.39% |
| Clc1ccc(OCCSCc2nc3ccccc3[nH]2)cc1 | -5.52% |

| Compound | inhibition |
| --- | --- |
| CCN(CCc1nc2ccc(C)cc2[nH]1)C(=O)c1ccc2ncccc2c1 | 1.1% |
| O=C(NNC(=O)c1ccc(-n2cncn2)c([N+](=O)[O-])c1)c1ccc(Cl)cc1 | -21.4% |
| CN(CC(=O)Nc1ccc(Cl)cc1)C(=O)c1ccc(-n2cncn2)c([N+](=O)[O-])c1 | -19.1% |
| CC(=O)c1ccc(N2CCN(C(=O)CCCn3c(=O)[nH]c4ccc(Br)cc4c3=O)CC2)cc1 | 7.87% |
| O=C(NCc1nc2ccccc2[nH]1)C1=C[C@H](c2ccc(Br)cc2)C[C@H](OCCCCO)O1 | -2.4% |
| O=C(NCc1nc2ccccc2[nH]1)C1=C[C@H](c2ccc3c(c2)OCO3)C[C@H](OCCCCO)O1 | 10.2% |
| CCN(CC)C(=O)C(=O)c1cn(CC(=O)N2CCCc3ccccc32)c2ccccc12 | -1.92% |
| CCc1ccc2[nH]c3nc(SCC(=O)NCc4cccc(OC)c4)nnc3c2c1 | 13.1% |
| CCN(CC)C(=O)C(=O)c1cn(CC(=O)N(CC)c2ccccc2)c2ccccc12 | 9.56% |
| COc1ccc(CNC(=O)CSc2nnc3c(n2)[nH]c2ccc(F)cc23)cc1 | -12% |
| CCC(=O)c1cn(CC(=O)Nc2cccc(C(F)(F)F)c2)c2ccccc12 | -3.88% |
| COc1ccc(CCN(C(=S)Nc2ccccc2)C2CC(=O)N(c3ccc(Cl)cc3)C2=O)cc1 (centres undefined) | 61.9% |
| CC(CC(=O)Nc1cccc(Br)c1)=NNC(=O)c1ccc(O)cc1O | 4.55% |
| O=C(CN1CCSC1=NCc1ccccc1)c1ccc(Cl)c(Cl)c1 | -25.5% |
| COc1ccc(CCN(C(=O)c2cccc(F)c2)C2CC(=O)N(c3ccc(Br)cc3)C2=O)cc1 (centres undefined) | 4.36% |
| CN(Cc1cc(Cl)cc(Cl)c1)[C@H]1C[C@H]2c3[nH]c4ccccc4c3CCN2C(=O)[C@H]1CO | 80.3% |
| O=C(NCc1nc2ccccc2[nH]1)C1=C[C@@H](c2ccc(Br)cc2)C[C@@H](OCc2ccc(CO)cc2)O1 | 16.7% |
